Each molecule was assayed on Hepatovirus A (assay: Antiviral activity against HAV MBB in human HepG2 cells assessed as reduction in viral titer at 10 ug/ml by plaque reduction assay).
Assay type: functional, Human hepatitis A virus Hu/Northern Africa/MBB/1978
Parameters: scale not given: the % may be the effect or the level left
Procedure, shortened: (§1)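 HAV pre-mixed with compound (10 or 20 µg/10⁵ cells; virus at 10⁴ PFU/ml final), held overnight at 4 °C. Mixture inoculated onto HepG2 monolayers grown 2 days at 37 °C, then 1 h contact. Overlay of MEM with 1% agarose, incubated at 37 °C until plaques formed. Formalin-fixed, crystal violet-stained. Plaques counted; % reduction calculated against untreated virus control.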
Work on `CC1(C)CC(=O)C=C(NCc2nnc(Nc3ccccc3)s2)C1` yielded an Activity of 45.2%. `CC1(C)CC(=O)C=C(NCC(=O)N/N=C\c2ccc(O)cc2)C1` showed an Activity of 9.4%. `CC1(C)CC(=O)C=C(NCC(=O)N/N=C\c2ccc(Br)cc2)C1` was tested, and the Activity was 43.3%. In the case of `COc1ccc(/C=N\NC(=O)CNC2=CC(=O)CC(C)(C)C2)cc1`, the Activity is reported as 24.5%. In the case of `CC1(C)CC(=O)C=C(NCC(=O)NNC(=S)Nc2ccccc2)C1`, the Activity is reported as 18.8%. `CCOC(=O)CN1C2=C(C(=O)CC(C)(C)C2)C(c2ccc(O)cc2)C2=C1CC(C)(C)CC2=O` gave an Activity of 30.1%. `CCOC(=O)CN1C2=C(C(=O)CC(C)(C)C2)C(c2ccc(OC)cc2)C2=C1CC(C)(C)CC2=O` was tested, and the Activity was 24.5%. Molecule `CC1(C)CC(=O)C=C(NCC(=O)NN)C1` has an Activity of 33.9%. `CCOC(=O)CNC1=CC(=O)CC(C)(C)C1` gave an Activity of 5.6%. Work on `CC1(C)CC(=O)C=C(NCC(=O)N/N=C\c2ccc(Cl)cc2)C1` yielded an Activity of 57.5%. Molecule `CC1(C)CC(=O)C=C(NCC(=O)NNC(=O)NCCCl)C1` has an Activity of 42.4%. Molecule `CCOC(=O)CN1C2=C(C(=O)CC(C)(C)C2)C(c2ccc(Cl)cc2)C2=C1CC(C)(C)CC2=O` has an Activity of 30.1%. `CCOC(=O)CN1C2=C(C(=O)CC(C)(C)C2)C(c2ccccc2)C2=C1CC(C)(C)CC2=O` was tested, and the Activity was 37.7%. Work on `CCOC(=O)CN1C2=C(C(=O)CC(C)(C)C2)C(c2ccc(Br)cc2)C2=C1CC(C)(C)CC2=O` yielded an Activity of 47.1%. For `CC1(C)CC(=O)C=C(NCc2nnc(S)n2-c2ccccc2)C1`, the Activity was 28.3%. With `CC1(C)CC(=O)C=C(NCC(=O)N/N=C\c2ccc([N+](=O)[O-])cc2)C1` the Activity was 39.6%. `CC1(C)CC(=O)C=C(NCC(=O)N/N=C\c2ccccc2)C1` was tested, and the Activity was 56.6%. In the case of `NC12CC3CC(CC(C3)C1)C2` [AMANTADINE], the Activity is reported as 30.1%.

What follows are molecules tested on HepG2 (assay: Cytotoxicity against human HepG2 cells assessed as reduction in cell growth at 10 umol/ml after 24 hrs by MTT assay relative to control).
Assay type: functional
Parameters: scale not given: the % may be the effect or the level left
Procedure, shortened: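 HepG2 grown in RPMI-1640 with 10% FCS. Cells taken at ~80% confluence, seeded 3×10³/well, incubated overnight at 37 °C, 5% CO₂. Compound exposure 24 h. Then PBS wash and MTT (0.5 mg/ml) for 4 h. Crystals dissolved in DMSO, OD read at 570 nm (reference 690 nm). Reported as % reduction in cell growth versus untreated control.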
For `CC1(C)CC(=O)C=C(NCC(=O)N/N=C\c2ccc(O)cc2)C1`, the Activity was 40.32%. Work on `CC1(C)CC(=O)C=C(NCC(=O)N/N=C\c2ccc(Br)cc2)C1` yielded an Activity of 40.06%. For `COc1ccc(/C=N\NC(=O)CNC2=CC(=O)CC(C)(C)C2)cc1`, the Activity was 16.99%. With `CC1(C)CC(=O)C=C(NCC(=O)NNC(=S)Nc2ccccc2)C1` the Activity was 54.84%. For `CCOC(=O)CN1C2=C(C(=O)CC(C)(C)C2)C(c2ccc(O)cc2)C2=C1CC(C)(C)CC2=O`, the Activity was 54.7%. With `CCOC(=O)CN1C2=C(C(=O)CC(C)(C)C2)C(c2ccc(OC)cc2)C2=C1CC(C)(C)CC2=O` the Activity was 37.99%. `CC1(C)CC(=O)C=C(NCC(=O)NN)C1` showed an Activity of 57.4%. `CCOC(=O)CNC1=CC(=O)CC(C)(C)C1` gave an Activity of 50%. `CC1(C)CC(=O)C=C(NCC(=O)NNC(=O)NCCCl)C1` showed an Activity of 58.29%. `CCOC(=O)CN1C2=C(C(=O)CC(C)(C)C2)C(c2ccc(Cl)cc2)C2=C1CC(C)(C)CC2=O` was tested, and the Activity was 54.14%. Molecule `CCOC(=O)CN1C2=C(C(=O)CC(C)(C)C2)C(c2ccccc2)C2=C1CC(C)(C)CC2=O` has an Activity of 3.32%. Work on `CCOC(=O)CN1C2=C(C(=O)CC(C)(C)C2)C(c2ccc(Br)cc2)C2=C1CC(C)(C)CC2=O` yielded an Activity of 49.17%. `CC1(C)CC(=O)C=C(NCc2nnc(S)n2-c2ccccc2)C1` gave an Activity of 35.64%.

The molecules below were run on Hepatovirus A (assay: Antiviral activity against HAV MBB in human HepG2 cells assessed as reduction in viral titer at 20 ug/ml by plaque reduction assay).
Assay type: functional, Human hepatitis A virus Hu/Northern Africa/MBB/1978
Parameters: scale not given: the % may be the effect or the level left
Procedure, shortened: as §1
For `CC1(C)CC(=O)C=C(NCc2nnc(Nc3ccccc3)s2)C1`, the Activity was 49%. With `CC1(C)CC(=O)C=C(NCC(=O)N/N=C\c2ccc(O)cc2)C1` the Activity was 15%. `CC1(C)CC(=O)C=C(NCC(=O)N/N=C\c2ccc(Br)cc2)C1` gave an Activity of 27.3%. `COc1ccc(/C=N\NC(=O)CNC2=CC(=O)CC(C)(C)C2)cc1` gave an Activity of 36.2%. Molecule `CC1(C)CC(=O)C=C(NCC(=O)NNC(=S)Nc2ccccc2)C1` has an Activity of 39.6%. Work on `CCOC(=O)CN1C2=C(C(=O)CC(C)(C)C2)C(c2ccc(O)cc2)C2=C1CC(C)(C)CC2=O` yielded an Activity of 48.1%. `CCOC(=O)CN1C2=C(C(=O)CC(C)(C)C2)C(c2ccc(OC)cc2)C2=C1CC(C)(C)CC2=O` was tested, and the Activity was 45.2%. `CC1(C)CC(=O)C=C(NCC(=O)NN)C1` was tested, and the Activity was 34.9%. `CCOC(=O)CNC1=CC(=O)CC(C)(C)C1` showed an Activity of 15%. Work on `CC1(C)CC(=O)C=C(NCC(=O)N/N=C\c2ccc(Cl)cc2)C1` yielded an Activity of 60.3%. With `CC1(C)CC(=O)C=C(NCC(=O)NNC(=O)NCCCl)C1` the Activity was 40.5%. `CCOC(=O)CN1C2=C(C(=O)CC(C)(C)C2)C(c2ccc(Cl)cc2)C2=C1CC(C)(C)CC2=O` was tested, and the Activity was 47.1%. Work on `CCOC(=O)CN1C2=C(C(=O)CC(C)(C)C2)C(c2ccccc2)C2=C1CC(C)(C)CC2=O` yielded an Activity of 60.3%. `CCOC(=O)CN1C2=C(C(=O)CC(C)(C)C2)C(c2ccc(Br)cc2)C2=C1CC(C)(C)CC2=O` showed an Activity of 52.8%. For `CC1(C)CC(=O)C=C(NCc2nnc(S)n2-c2ccccc2)C1`, the Activity was 30.1%. `CC1(C)CC(=O)C=C(NCC(=O)N/N=C\c2ccc([N+](=O)[O-])cc2)C1` gave an Activity of 43.3%. For `CC1(C)CC(=O)C=C(NCC(=O)N/N=C\c2ccccc2)C1`, the Activity was 58.4%. In the case of `NC12CC3CC(CC(C3)C1)C2` [AMANTADINE], the Activity is reported as 45.2%.

Source: ChEMBL document CHEMBL1153617, “Synthesis of new acridines and hydrazones derived from cyclic beta-diketone for cytotoxic and antiviral evaluation” (2009)
